PPC-1+TRAIL kill: compounds killing PPC-1 cancer cells with TRAIL present, primary screen, TRAIL potentiator project, ATPLite luminescence, uHTS; cell killing (% activity), % at 4 µM or 5 µM; actives 0.41% (n = 220,000); PPC-1 cells + TRAIL, ATPLite viability luminescence; AID 1443, 2008;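 active means cell killing above 50% in the first pass at 4 µM, then a duplicate retest at 5 µM averaging 50% or more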;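 further: plate controls were cells with TRAIL plus DMSO for no effect and medium-only wells lacking cells for full effect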
STAT3 blocker: IL-6 driven STAT3 reporter inhibitors, primary screen, U3A cells, luciferase, luminescence, MLSCN library | IL-6 STAT3-luciferase reporter; host cell line lacks STAT1 | inhibition, % at 5.5 µM | actives 0.89% (n = 190,000);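 active means inhibition above the mean inhibition across all screened compounds plus 3 SD, cut at about 44% in these data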;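 further: 0% = DMSO only wells and 100% = 100 µM nifuroxazide control wells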
STAT3 activator: IL-6 driven STAT3 reporter potentiators, primary screen, U3A cells, luciferase, luminescence, MLSCN library; IL-6 STAT3-luciferase reporter; 100% = signal with IL-6 EC80 alone; activation (% of control), % at 5.6 µM; actives 0.91% (n = 190,000);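 active means activation above the screen-wide mean of compound activation plus 3 SD, cut at about 130% in these data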;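 further: 0% = background luminescence of wells with medium and substrate only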
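Material: STAT3-luciferase reporter U3A cells. Controls: IL-6-treated wells, 100% activation. Read-out: % activation versus median of IL-6-stimulated wells. Probe or stimulus: IL-6 stimulus at 33 ng/mL final. Timing: compound 1 h, then IL-6 6 h at 37 °C. Signal: reporter luminescence signal.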
C8 TRAIL sens: viability loss with TRAIL in NB7+C8 cells, primary screen, TRAIL sensitizer project, cell-based, ATPlite luminescence. AID 624354, 2012. actives 1% (n = 360,000). inhibition (viability loss, TRAIL sensitization), % at 10 µM;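 active means compounds causing at least 50% loss of cell viability in the single-dose screen, relative to plate controls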
STAT1 inh: STAT1 signaling inhibitors, primary screen, cell-based, HTS, luciferase reporter; AID 920, 2007; inhibition, % at 5.5 µM; NIH 3T3 STAT1-luciferase reporter, IFN-gamma, luminescence; actives 0.35% (n = 200,000);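 active means inhibition above a set limit, the mean inhibition across all tested compounds plus 3 SD, cut at about 34% in these data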;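 further: 0% = IFN-gamma with DMSO and 100% = IFN-gamma with 300 µM nifuroxazide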
* hit, by the source's call; · = no result shown. Shown are actives, neighbours in structure and some others; about 1.8% of the full set was active somewhere.

SMILES | PPC-1+TRAIL kill | STAT3 blocker | STAT3 activator | C8 TRAIL sens | STAT1 inh
CCCc1cc(C(=O)N/N=C/c2ccc(CC)s2)c2ccccc2n1 | 12 | 0 | 108 | 51* | -2
Cc1ccc(NC(=O)CSc2ccc(-c3ccc4c(c3)OCO4)nn2)cc1F | 29 | -1 | 104 | 55* | 3
CNC[C@H](CC1CCCCC1)NC[C@H](Cc1ccccc1)NCCC12CC3CC(CC(C3)C1)C2 | · | · | · | 96* | ·
Cc1ccc2oc3ccccc3c(=O)c2c1 | · | · | · | 13 | ·
CCc1ccc(N2C(=O)Nc3ccccc3C2(O)C(=O)N2CCN(c3ccccn3)CC2)cc1 (stereo not given) | 0 | 5 | 102 | 10 | -16
Cc1ccc(O)c(N=NC2=C(O)CC(C)(C)CC2=O)c1 | 47 | 6 | 95 | 63* | 7
O=C(Nc1cccc(Cl)c1)Nc1cccc(C(=O)O)c1 | 14 | · | · | 23 | ·
CCOC(=O)N1CCN(C(=O)c2cc3c(s2)-c2ccccc2OC3)CC1 | -1 | 5 | 100 | -9 | 5
CCCCN(C(=O)CC1CCCC1)c1c(N)n(CCCC)c(=O)[nH]c1=O | · | · | · | -12 | ·
C=CCc1cccc2cc(C(=O)Nc3ccccc3C(=O)O)c(=O)oc12 | -9 | 6 | 100 | -21 | 72*
C(=Cc1c[nH]c2ccccc12)c1ccc2ccccc2n1 | · | · | · | 71* | ·
CCOc1ccc2nc(NC(=O)CN3CCC(n4nnc5cc(C(F)(F)F)ccc54)CC3)sc2c1 | 13 | 13 | 92 | 56* | 4
COc1ccc(C2NN=C(c3ccc(C)cc3)S2)cc1OC (stereo not given) | 31 | 10 | 94 | 59* | -40
CCCNC(=O)c1cc2c3ccccc3n(C)c2s1 | 2 | -20 | 122 | 1 | 2
Cc1ccccc1-c1nc2ccccc2[nH]1 | 29 | -1 | 102 | 3 | -31
Nc1nc(N)c2cc(Sc3ccc(Cl)cc3)ccc2n1 | · | · | · | 73* | ·
CC(=O)Oc1c(C)cc(Cl)cc1C(=O)Nc1ccc([N+](=O)[O-])cc1Cl | 39 | 46* | 63 | 31 | 3
CCOc1ccc(-c2cc(N3C(=O)Nc4ccccc4N3O)on2)cc1 | 7 | 16 | 90 | 56* | 14
CC1CCCCC1NCC#CCOc1ccc(Cl)cc1 (stereo not given) | -6 | 9 | 97 | 4 | -8
CCOC(=O)c1cc2ccc3ccccc3c2s1 | 3 | -118 | 203* | 19 | -54
CNc1cc(-c2ccc(OC)nc2)ncn1 | · | · | · | 12 | ·
COc1c(Cl)cccc1-c1cn2ccccc2n1 | 39 | · | · | 73* | ·
COC(=O)Cn1c(=NC(=O)CCS(=O)(=O)c2ccccc2)sc2c(OC)ccc(OC)c21 | · | · | · | 5 | ·
Cc1ccc(Cn2c(N3CCN(CCO)CC3)nc3c2c(=O)n(C)c(=O)n3C)cc1 | · | · | · | 1 | ·
Fc1ccc(-c2nc3n(n2)Cc2ccccc2-3)cc1 | 2 | -15 | 117 | 57* | -15
SMILES | PPC-1+TRAIL kill | STAT3 blocker | STAT3 activator | C8 TRAIL sens | STAT1 inh
N=NC(=O)c1ccccc1Nc1c(O)[nH]c2ccccc12 | · | · | · | 91* | ·
c1ccc2c(C3=NNC(=NC4CC4)SC3)c[nH]c2c1 | 19 | -11 | 109 | 34 | -26
CC(C)Oc1ccc(CSc2nnc3n(C)c(=O)c4c5c(sc4n23)CCCC5)cc1 | · | 5 | 100 | -14 | -4
CS(=O)(=O)Nc1ccc2c(c1)OCC(=O)N2Cc1ccccc1 | · | · | · | 4 | ·
CCCCCc1ccc(-c2ccc(/C=C/C(=O)O)cc2)nc1 | 44 | 34 | 71 | 82* | -12
COC(=O)c1ccc(NC(=O)C(=O)c2cccn2C)cc1 | 18 | 79* | 36 | 62* | 47*
S=c1[nH]cnc2sc(-c3ccccc3)cc12 | 9 | 6 | 97 | 14 | -8
CC(C)(C)c1ccc(S(=O)(=O)N2CCc3nc4ccccc4c(C(=O)O)c3C2)cc1 | · | · | · | 25 | ·
COc1cc(C(=O)OCC(=O)N2c3ccccc3NC(=O)C2(C)C)ccc1OCC(C)C | · | · | · | 1 | ·
NC(=O)c1ccsc1NC(=O)c1coc2ccccc2c1=O | 29 | 19 | 91 | 52* | -71
O=C(N/N=C/c1ccc[nH]1)c1ccc(COc2cccc3cccnc23)cc1 | 3 | 70* | 42 | 63* | -15
O=C(NNC1=NS(=O)(=O)c2ccccc21)c1ccc([N+](=O)[O-])cc1 | · | · | · | 61* | ·
CCC(CC)c1nnc(NC(=O)c2ccc3c(c2)OCO3)s1 | · | · | · | 2 | ·
O=C1C(=Cc2ccccc2Cl)CCc2ccccc21 | · | · | · | 53* | ·
O=C(N/C(=C/c1cccc(Br)c1)C(=O)N1CCCCC1)c1ccco1 | · | · | · | 5 | ·
Cc1ccc(N2CC(C(=O)NCCS(=O)(=O)N3CCN(c4ccccc4F)CC3)CC2=O)cc1 (stereo not given) | · | · | · | -1 | ·
O=C(Nc1nc2ccc(Cl)cc2s1)c1ccco1 | 8 | 35 | 69 | 40 | -18
Cc1ccc(C(=O)NCCCNC(=O)c2ccco2)cc1C | · | · | · | -12 | ·
O=C1Nc2ccccc2/C1=N\N=C\c1ccc(O)c(O)c1 | 30 | · | · | 57* | ·
COc1ncc(-c2ccc3c(c2)S(=O)(=O)c2cccc(C(=O)O)c2C3=O)cn1 | · | · | · | -3 | ·
COc1ccccc1NC(CC(=O)c1ccccc1)C(=O)OCC(=O)c1ccc(C)cc1 (stereo not given) | 0 | 38 | 66 | 65* | -28
Cn1ccc2cc(-c3csc(N4CCC(C(N)=O)CC4)n3)ccc21 | · | · | · | -4 | ·
Cc1cc(C)cc(NS(=O)(=O)c2ccc3[nH]cc(C(=O)NCc4ccco4)c(=O)c3c2)c1 | 19 | 16 | 89 | 84* | 4
CC1=NNC(=O)C1CC(=O)N/N=C(\C)c1cccs1 (stereo not given) | 21 | 0 | 102 | 1 | 2
COCCCNC(=O)c1c[nH]c2ccc(S(=O)(=O)N3CCc4ccccc43)cc2c1=O | 22 | 20 | 91 | 23 | 25
SMILES | PPC-1+TRAIL kill | STAT3 blocker | STAT3 activator | C8 TRAIL sens | STAT1 inh
N/C(=N\OC(=O)c1cccc(Br)c1)c1ccccn1 | · | · | · | 77* | ·
O=Nc1ccc(NO)c2ccccc12 | · | · | · | 71* | ·
Fc1cccc(C2NN=C(c3ccccc3)S2)c1 (stereo not given) | 27 | 40 | 66 | 55* | -71
Cc1ccc(C2NC(=O)NC3=C2CCc2ccccc23)cc1 (stereo not given) | 13 | -34 | 134* | 21 | 13
CCOc1ccc(C(=O)Nc2cc(NC(=O)c3ccc(OCC)c(Cl)c3)cc(C(=O)O)c2)cc1Cl | 4 | 4 | 106 | -1 | -3
O=C(CSc1ccsc1[N+](=O)[O-])NCc1ccccc1 | 17 | -39 | 135* | 0 | -13
CC(=O)Nc1ncc(Sc2ccc([N+](=O)[O-])cc2)s1 | · | · | · | -15 | ·
